Screening data from PubChem.
This is a sample that favours compounds with a hit; in the whole collection about 2.5% have one here.
MC4R antag cAMP – antagonists of human melanocortin 4 receptor (MC4R). P32245. MC4R-expressing cells, MTII-stimulated cAMP, LANCE TR-FRET. inhibition, % at 6.5 µM. 360,000 tested, 0.48% active;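 active = inhibition above its plate's cutoff, the mean of tested wells on that plate plus 3 SD, cut at about 29% in these data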;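 note: 0% = Melanotan II alone and 100% = Melanotan II plus saturating MCL0020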
Target sequence (P32245 whole entry, looked up): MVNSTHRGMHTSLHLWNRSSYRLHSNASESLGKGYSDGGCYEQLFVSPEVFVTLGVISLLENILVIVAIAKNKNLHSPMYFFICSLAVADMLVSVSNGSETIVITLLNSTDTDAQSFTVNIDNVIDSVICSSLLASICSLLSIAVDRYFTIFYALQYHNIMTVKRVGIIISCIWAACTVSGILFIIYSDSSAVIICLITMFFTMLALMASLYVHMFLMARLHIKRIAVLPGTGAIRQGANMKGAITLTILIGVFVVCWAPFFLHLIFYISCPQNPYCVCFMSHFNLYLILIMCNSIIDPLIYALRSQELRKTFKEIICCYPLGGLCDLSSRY
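Material: U2OS-MC4R stable cell line | Reagent: Melanotan II challenge after compound preincubation | Doses: One concentration, 6.5 µM nominal | Incubation: 30-min compound preincubation, 1-h Melanotan II challenge, 1-h detection, room temperature | Signal: TR-FRET cAMP assay | Replicates: One well per compound, no replicates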
NTR1 agonist – agonists of human neurotensin receptor NTR1; P30989; NTR1-U2OS beta-arrestin-GFP spot imaging, agonist mode; activation, % at 20 µM; 330,000 tested, 0.17% active;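 active = activation at or above 40% of the spot to cytoplasm intensity ratio, with at least 20 cells analyzed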;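 note: 0% = DMSO without peptide and 100% = 100 nM NTR1 peptide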
MC4R ag barr – activates human MC4R beta-arrestin recruitment. U2OS MC4R beta-arrestin complementation, luminescence; percent of melanotan II response, DMSO zero. P32245. activation, % at 8.9 µM. 360,000 tested, 0.98% active. AID 540308;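 active = activation above a per-plate cutoff, the mean activation of sample wells on that plate plus 3 SD, cut at about 8% in these data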
HGIII-sPLA2 inh – Blocks human group III sPLA2 activity. Q9NZ20. QFRET BODIPY PC-A2 liposome hydrolysis, fluorescence. inhibition, % at 12.2 µM. 370,000 tested, 0.56% active. AID 743126;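 active = inhibition above mean plus 3 SD of compounds lying within the high and low control bounds, cut at about 19% in these data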;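 note: 0% = median of test compound wells and 100% = no enzyme DMSO wells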
A1 inh – inhibitors of the anti-apoptotic protein A1, read as caspase activation; MEF A1-2A-BIM cells, Caspase-Glo 3/7 luminescence, 3 h; percent of clofoctol response, vehicle zero; caspase activation, % (test concentration not listed); 330,000 tested, 0.066% active; AID 2462;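 active = over half of replicate activation scores above 10%, or exactly half above 10 with the replicate mean above 10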
Granule exo inh – lytic granule exocytosis inhibition; TALL-104 LAMP-1 surface exposure, flow cytometry; cells stimulated with thapsigargin and PMA; inhibition, % at 10 µM; 360,000 tested, 0.66% active; AID 651702;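 active = inhibition above about 55%, limit read from the data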
U2OS cAMP counter – U2OS forskolin cAMP inhibition counter-screen. shares compounds with MC4R antag cAMP. parental U2OS, LANCE TR-FRET. inhibition, % at 6.5 µM. 1,600 tested, 26% active;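 active = mean inhibition over triplicates above the low-control well mean plus 3 SD, set per campaign, cut at about 13% in these data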;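 note: signal is single emission at 671 nm which falls as cellular cAMP rises; 0% = forskolin-stimulated wells and 100% = buffer without forskolin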
MC4R antag conf – human MC4R cAMP antagonism confirmation; MC4R-expressing cells, MTII-stimulated cAMP, TR-FRET; inhibition, % at 6.5 µM; AID 602195; 1,600 tested, 27% active; shares compounds with MC4R antag cAMP; in the data active = inhibition above about 29%;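 note: 0% = agonist stimulated wells alone and 100% = agonist stimulated wells plus saturating reference antagonist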
* marks the source's active call; other numbers are inactive results; · = no result given.

SMILES | MC4R antag cAMP | NTR1 agonist | MC4R ag barr | HGIII-sPLA2 inh | A1 inh | Granule exo inh | U2OS cAMP counter | MC4R antag conf
O=C1N(Nc2ccccc2)C(c2ccc(Br)cc2)C12CCCC2 (stereo not given) | 14 | 14 | 4 | -5 | -1 | 4 | · | ·
CCOC(=O)/C(=N\Nc1ccccc1Cl)N1CCN(c2ccccc2OC)CC1 | 29* | 6 | 0 | 3 | 0 | 0 | 1 | -2
O=C(COC(=O)c1ccncc1)NCCCc1ccccc1 | 30* | 0 | 2 | 5 | -1 | 4 | 2 | 7
C=CCNC(=O)COc1ccccc1C#N | 12 | -1 | -2 | 7 | 0 | -2 | · | ·
COc1ccc(CN(C)S(=O)(=O)c2nnc(NC(=O)c3ccc(C)cc3)s2)cc1OC | 30* | 1 | -1 | -6 | 1 | -4 | 4 | 23
CCn1c2c(c(=N)c3c1CCC3)CCCC2 | -2 | 1 | -2 | 1 | 0 | -2 | · | ·
Cc1ccc(S(=O)(=O)NCC(=O)OC(C)C(=O)Nc2ncc(Cl)cc2Cl)cc1 (stereo not given) | 31* | 3 | -2 | -3 | 0 | 5 | 14* | 27
O=C(CSc1ccccc1)NC1CCCCN(Cc2ccc(Cl)cc2)C1=O (stereo not given) | · | · | · | 0 | · | · | · | ·
CC(=O)Nc1cc(-c2cccc(F)c2)cn2c(-c3ccc(S(C)(=O)=O)cc3)cnc12 | 15 | · | 2 | -4 | · | -2 | · | ·
COc1ccc(C(=O)N[C@H]2CC[C@@]34CCCN3C(=O)CCC[C@H]4[C@H]2C)cc1 | · | · | · | -3 | · | · | · | ·
CC(C)(C)N1Cc2nnn(Cc3ccccc3)c2-c2cc(N3CCCCC3)ccc2S1(=O)=O | · | · | · | -1 | · | · | · | ·
COC(=O)COc1ccc(S(=O)(=O)N2CCN(c3ccc(OC)cc3)CC2)cc1 | 30* | 1 | -1 | -2 | -1 | -3 | 18* | 46*
N/C(=N\OC(=O)c1ccc(Cl)c([N+](=O)[O-])c1)c1ccccn1 | 48* | 2 | -1 | 0 | -2 | 5 | 28* | 40*
O=C(NNC(=O)c1ccccc1O)c1ccco1 | -1 | -1 | -3 | -3 | 0 | -1 | · | ·
Cn1c(=O)oc2cc(S(=O)(=O)N3CCN(c4cccc(C(F)(F)F)c4)CC3)ccc21 | · | · | · | 3 | · | · | · | ·
CCOC(=O)c1cnc2ccc(C)cc2c1Nc1ccc(N2CCOCC2)cc1 | 30* | 10 | 0 | -4 | 1 | 5 | 3 | 38*
CC(C)(C)c1ccc(C(=O)OC/C(O)=C(\C#N)c2nc3ccccc3s2)cc1 | 29* | 2 | 1 | -6 | 0 | 1 | 2 | 6
O=C(CCCc1nc2ccccc2s1)NCc1cccnc1 | 29* | -1 | -1 | 0 | 0 | -2 | 0 | 0
CC(=O)c1c(O)c(C)c(O)c2c1OC1=CC(=O)/C(=C(/C)N)C(=O)C12C (stereo not given) | 36* | · | 1 | 3 | · | -1 | 5 | 26
CC1(C)CC(NC(=O)c2ccccc2)CC(C)(C)N1 | 4 | 0 | -1 | -2 | 0 | -1 | · | ·
C[N+](C)(CCOc1ccccc1)Cc1ccccc1 | 9 | · | -1 | 0 | · | -2 | · | ·
CCOc1ccccc1NC(=O)COC(=O)CN(C)S(=O)(=O)c1ccc(C)cc1 | 17 | 2 | -2 | -1 | 0 | 3 | · | ·
Cc1cccc(CNc2ncc(-c3cccc([N+](=O)[O-])c3)n2C)c1 | 33* | 3 | -1 | -2 | 0 | 3 | 2 | -1
CC(=O)Nc1sc2c(c1C(c1ccc(F)cc1)N1CCOCC1)CCCC2 (stereo not given) | 29* | 3 | 2 | -4 | 1 | 5 | 2 | 6
Cc1sc(NC(=O)c2cccc(N3C(=O)CCC3=O)c2)nc1-c1ccccc1 | 12 | 1 | -4 | -22 | 0 | -3 | · | ·
Cc1ccc(S(=O)(=O)N2CCCC(C(=O)Nc3c(C)n(C)n(-c4ccccc4)c3=O)C2)cc1C (stereo not given) | · | · | · | -1 | · | · | · | ·
